Source: the RNAGym collection of RNA variant scans (doi:10.1126/science.aae0568)
This sample holds only a part of the variants without activity.

B1: tRNA (parent)
chain: GUUCCGUUGGCGUAAUGGUAACGCGUCUCCCUCCUAAGGAGAAGACUGCGGGUUCGAGUCCCGUACGGAACG

Variants of: B1
Experiment: yeast fitness relative to wild type (ratio to wild type); higher = fitter; tRNA-Arg(CCU), competitive growth, 37 C, YPD
Outline: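 Changes in genotype frequencies gave Darwinian fitness relative to wild type. Frequencies were read by 100-nucleotide paired-end sequencing of gene amplicons before and after pooled Saccharomyces cerevisiae strains, carrying tRNA-Arg(CCU) gene variants at the native locus, were competed in YPD at 37°C for 24 hours in six replicates. A genotype was kept only with ≥ 100 starting reads, and estimates < 0.5 were set to 0.5.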

Question: With GUUCCGUUGGCAUAAUGGUAACGCGUCUCCCUCCUAAGGAGAAGACUGCGGAUUCGAGCCCCGUACGGAACG [G12A G52A U59C] as the variant, how does the yeast fitness read?
Answer: Its yeast fitness is ≤ 0.5.

Question: Which yeast fitness does the source give for GUUCCGUUGGCAUAAUGGUAACGCGUCUCCCUCCUAAGGAGAAGACUGCGGGUUCCAGUCCCGUACGGAACG [G12A G56C] here?
Answer: Its yeast fitness is 0.764.

Question: For GUUCCGUUGGCAUAAUGGUAACGCGUCUCCCUCCUAAGGAGAAGACUGCGGGUUCGAAUCCCGUACGGAACG [G12A G58A], which yeast fitness is on record?
Answer: Its yeast fitness is 0.924.

Question: With GUUCCGUUGGCAUAAUGGUAACGCGUCUCCCUCCUAAGGAGAAGACUGCGGGUUCGAUUCCCGUACGGAGCG [G12A G58U A70G] as the variant, how does the yeast fitness read?
Answer: Its yeast fitness is 0.538.

Question: Which yeast fitness does the source give for GUUCCGUUGGCAUAAUGGUAACGCGUCUCCCUCCUAAGGAGAAGACUGCGGGUUCGAGUCCCAUACAGAACG [G12A G63A G67A] here?
Answer: Its yeast fitness is ≤ 0.5.

Question: With GUUCCGUUGGCAUAAUGGUAACGCGUCUCCCUCCUAAGGAGAAGACUGCGGGUUCGAGUCCCGUACAGAACG [G12A G67A] as the variant, how does the yeast fitness read?
Answer: Its yeast fitness is 0.857.

Question: Which yeast fitness does the source give for GUUCCGUUGGCAUAAUGGUAACGCGUCUCCCUCCUAAGGAGAAGACUGCGGGUUCGAGUCCCGUACGAAACG [G12A G68A] here?
Answer: Its yeast fitness is 0.771.

Question: With GUUCCGUUGGCAAGAUGGUAGCGCGUCUCCCUUCUAAGGAGAAGACUGCGGGUUCGAGUCCGGUACGGAACG [G12A U13A A14G A21G C33U C62G] as the variant, how does the yeast fitness read?
Answer: Its yeast fitness is ≤ 0.5.

Question: Which yeast fitness does the source give for GUUCCGUUGGCAAGAUGGUAACGCGUCUCCCUCCUAACGAGAAGACUGCGGGUUCGAGUCCCGUACGGAACG [G12A U13A A14G G38C] here?
Answer: Its yeast fitness is ≤ 0.5.

Question: Which yeast fitness does the source give for GUUCCGUUGGCAAAAUGGUAACGCGUCUCCCUCCUAAGGACAAGCCUGCGGGUUCGAGUCCCGUACGGAACG [G12A U13A G41C A45C] here?
Answer: The yeast fitness was 0.546.

Question: For GUUCCGUUGGCACAGUGGUAACGCGUCUCCCUCCUAAGGAGAAGACUGCGGGUUCGAGUCCCGCACGGAACG [G12A U13C A15G U64C], which yeast fitness is on record?
Answer: The yeast fitness was 0.738.

Question: Which yeast fitness does the source give for GUUCCGUUGGCACAUUGGUAACGCGUCUCCCUCCUAAGGAGAAGACUGCGGGUUCGAGUCCCGUACGGAACG [G12A U13C A15U] here?
Answer: Its yeast fitness is 0.507.

Question: For GUUCCGUUGGCACAAUGGUAACGCGUCUCCCUCCUAAGGAGUAGACUGCGGGUUCGAGUCCCGUACGGAACG [G12A U13C A42U], which yeast fitness is on record?
Answer: Its yeast fitness is 0.561.

Question: With GUUCCGUUGGCACAAUGGUAAAGCGCCUCCCUCCUAAGGAGAAGACAGCGGGUGCGAGUCCCGUACGGAACG [G12A U13C C22A U26C U47A U54G] as the variant, how does the yeast fitness read?
Answer: The yeast fitness was ≤ 0.5.

Question: With GUUCCGUUGGCACAAUGGUAACGCGUCUCCCUCCUAAGGAGAACACUGCGGGUUCGAGUCCCGUACGGAACG [G12A U13C G44C] as the variant, how does the yeast fitness read?
Answer: Its yeast fitness is 0.554.

Question: With GUUCCGUUGGCAGAAUGGUAACGCGUCUCCCUCCUAAGGAGAAGACUGCGGGUUCGAGUCCCGUACGGCACG [G12A U13G A69C] as the variant, how does the yeast fitness read?
Answer: Its yeast fitness is 0.598.

Question: Which yeast fitness does the source give for GUUCCGUUGGCAGAAUGGUAACCGGUCUGCCUCCUCAGGAGAAGACUGCGGGUUCGAGUCCCGUACGGAACG [G12A U13G G23C C24G C29G A36C] here?
Answer: Its yeast fitness is ≤ 0.5.

Question: With GUUCCGUUGGCAUAAAGGUAACGCGUCUCCCUCCUAAGGGGAAGACUGCGGGUUCGCGUACUGUACGGAACG [G12A U16A A40G A57C C60A C62U] as the variant, how does the yeast fitness read?
Answer: Its yeast fitness is 0.69.

Question: Which yeast fitness does the source give for GUUCCGUUGGCAUAAAGGUAACGCGUCUCCCUCCUAAGGAGAAGUCUGCGGGUUCGAGUCCCGUACGGAACG [G12A U16A A45U] here?
Answer: The yeast fitness was 0.629.

Question: With GUUCCGUUGGCAUAAAGGUAACGCGUGUCCCUCCUAAGGAGAAGACUGCGGGUUCGAGUCCCGUACGGAACG [G12A U16A C27G] as the variant, how does the yeast fitness read?
Answer: Its yeast fitness is ≤ 0.5.

Question: For GUUCCGUUGGCAUAACGGUAACGCGUCUCCCUCCUAAGGAGAAGACUGCGGGUUCGAGUCCCGUACGGAACG [G12A U16C], which yeast fitness is on record?
Answer: Its yeast fitness is 0.981.

Question: With GUUCCGUUGGCAUAACGGUAACGCGUAUCCCUCCUAAGGAGAAGACUGCGGGUUCGAGUCCCGUACGGAACG [G12A U16C C27A] as the variant, how does the yeast fitness read?
Answer: Its yeast fitness is ≤ 0.5.

Question: With GUUCCGUUGGCAUAAGGGUAACGCGUCUCCCUCCUAAGGAGAAGACUGCGGGUUCGAGUCCCGUACGGAACG [G12A U16G] as the variant, how does the yeast fitness read?
Answer: The yeast fitness was 0.815.

Question: With GUUCCGUUGGCAUAAUGGAUACGCGUCUCCCUCCUUAGGAGAAGACUGCGGGUUCGAGUCCCGUACGGAACG [G12A U19A A20U A36U] as the variant, how does the yeast fitness read?
Answer: The yeast fitness was ≤ 0.5.

Question: Which yeast fitness does the source give for GUUCCGUUGGCAUAAUGGAAACGUGUCUCCCUCCUAAGGAGAAGACUGCGGGUUCGAGUCCCGUACGGAACG [G12A U19A C24U] here?
Answer: The yeast fitness was 0.73.

Question: Which yeast fitness does the source give for GUUCCGUUGGCAUAAUGGAAACGCGUCUGCCUCCUAAGGAGAUGACUGCGGGUUUGAGUCCCGUACGGAACG [G12A U19A C29G A43U C55U] here?
Answer: Its yeast fitness is ≤ 0.5.

Question: With GUUCCGUUGGCAUAAUGGAAACGCGUCUCCCUCCUAAGGAGAAGACUGCGGCUUCGAGUCCCGUACGGAACG [G12A U19A G52C] as the variant, how does the yeast fitness read?
Answer: Its yeast fitness is ≤ 0.5.

Question: Which yeast fitness does the source give for GUUCCGUUGGCAUAAUGGCAUCGCGUCUCCCUCCUAAGGAGAAGACUGCGGGUUCGAGUCCCGUACGGCACG [G12A U19C A21U A69C] here?
Answer: Its yeast fitness is 0.653.

Question: With GUUCCGUUGGCAUAAUGGCAACGCGUCUCCCUCCUAAGGAGUAGACUCCGGGUUUGAGUCCCGUACGGAACG [G12A U19C A42U G48C C55U] as the variant, how does the yeast fitness read?
Answer: The yeast fitness was 0.593.

Question: For GUUCCGUUGGCAUAAUGGCAACGCGUCUCCGUCCUAAGGAGAAGACUGCGGGUUCGAGUCCCGUACGGAACG [G12A U19C C31G], which yeast fitness is on record?
Answer: Its yeast fitness is ≤ 0.5.

Question: Which yeast fitness does the source give for GUUCCGUUGGCAUAAUGGCAACGCGUCUCCCUCGUAAGGAGAAGACUGCGGGUUCGAGUCCCGUACGGAACG [G12A U19C C34G] here?
Answer: Its yeast fitness is 0.544.

Question: For GUUCCGUUGGCAUAAUGGCAACACGUCUCCCCCCUAAGGAGACGACUGCGGGUUCGAGUCCCGUACGGAACG [G12A U19C G23A U32C A43C], which yeast fitness is on record?
Answer: The yeast fitness was ≤ 0.5.

Question: With GUUCCGUUGGCAUAAUGGCAACGCGUCCCCCUCCUAAGGAGAAGACUGCGGGUUGGAGUCCCGUACGGAACG [G12A U19C U28C C55G] as the variant, how does the yeast fitness read?
Answer: The yeast fitness was ≤ 0.5.

Question: With GUUCCGUUGGCAUAAUGGGAACGCGUCUCCCUCCCAAGGUGGAGACUGCGGGUUCGAGUCCCGUACGGAACG [G12A U19G U35C A40U A42G] as the variant, how does the yeast fitness read?
Answer: Its yeast fitness is ≤ 0.5.

Question: For GUUCCGUUGGCAUAAUGGGAACGCGUCUCCCUCCCAAGGUGAAGACUGCGGCUUCGAGUCCCGCACGGAACG [G12A U19G U35C A40U G52C U64C], which yeast fitness is on record?
Answer: The yeast fitness was ≤ 0.5.

Question: For GUUCCGUUGGCAUAAUGGUAACGCGACUCCCUCCUAAGGAGAAGACUGCGGGUUCGAGUCCCGUACGGAACG [G12A U26A], which yeast fitness is on record?
Answer: Its yeast fitness is 0.941.

Question: With GUUCCGUUGGCAUAAUGGUAACGCGACUCCCUCCUAAGGAGAAGACUGCGGGUUCGAGUCCCGUACGGAUCG [G12A U26A A70U] as the variant, how does the yeast fitness read?
Answer: Its yeast fitness is 0.523.
